Results reported in ChEMBL document CHEMBL4257467, “Synthesis and pharmaceutical characterization of site specific mycophenolic acid-modified Xenopus glucagon-like peptide-1 analogs” (Medchemcomm, 2018).
*1 amine or outer side, *2 acyl side, *3 side chain or, on linkers, in order; H or OH if unused. Where a SMILES comes first, the peptide text is derived from it. Side-chain parts run from the residue outwards. The star is where a group is joined. Mycophenolyl = COc1c(C)c2c(c(O)c1C/C=C(\C)CCC(=O)*)C(=O)OC2; γGlu = O=C(O)[C@H](CCC(=O)[*:2])N[*:1]; 12Ado = NCCCCCCCCCCCC(=O)O; Ahx = NCCCCCC(=O)O

Target: Glucagon-like peptide 1 receptor (Homo sapiens, UniProt P43220)
Sequence (P43220 whole entry): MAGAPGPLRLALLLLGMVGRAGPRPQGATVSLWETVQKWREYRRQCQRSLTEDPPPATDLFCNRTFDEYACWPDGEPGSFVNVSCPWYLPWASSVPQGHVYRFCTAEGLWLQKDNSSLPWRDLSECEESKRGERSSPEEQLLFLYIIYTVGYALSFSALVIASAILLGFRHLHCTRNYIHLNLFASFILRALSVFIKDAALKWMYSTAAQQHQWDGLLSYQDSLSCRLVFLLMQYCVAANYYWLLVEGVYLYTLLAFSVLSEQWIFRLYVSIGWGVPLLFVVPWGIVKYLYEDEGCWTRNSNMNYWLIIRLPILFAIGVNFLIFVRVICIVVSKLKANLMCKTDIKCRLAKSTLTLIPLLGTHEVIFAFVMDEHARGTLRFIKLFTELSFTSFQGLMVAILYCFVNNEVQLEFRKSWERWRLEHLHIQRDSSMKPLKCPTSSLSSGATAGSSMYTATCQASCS
Test: Agonist activity at human GLP1 receptor expressed in HEK293 cells assessed as increase in cAMP level after 30 mins by HTRF method
Assay type: functional, cell-based
Procedure, shortened: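 HEK293 cells stably expressing human GLP-1 receptor, thawed, suspended in DMEM with 20 mM HEPES, 2 mM L-Glu, 0.5% FBS, 1% pen-strep. Compounds dissolved in DMSO, diluted in assay buffer to 1 × 10−13–1 × 10−6 M final, 30 min at 37 °C in 5% CO2. cAMP read by HTRF. EC50 as means ± SD of three individual experiments, n = 3.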

Row | EC50 | SMILES
1 | 6.9 nM | CC[C@H](C)[C@H](NC(=O)[C@H](CC(C)C)NC(=O)[C@H](Cc1c[nH]c2ccccc12)NC(=O)[C@H](CCC(=O)O)NC(=O)[C@@H](NC(=O)[C@H](Cc1ccccc1)NC(=O)[C@H](CCC(=O)O)NC(=O)[C@H](CCCCNC(=O)CC[C@H](NC(=O)CCCCCNC(=O)CC/C(C)=C/Cc1c(O)c2c(c(C)c1OC)COC2=O)C(=O)O)NC(=O)[C@H](C)NC(=O)[C@H](C)NC(=O)[C@H](CCC(=O)O)NC(=O)[C@H](CCC(=O)O)NC(=O)[C@H](CCC(=O)O)NC(=O)[C@H](CC(C)C)NC(=O)[C@H](Cc1ccc(O)cc1)NC(=O)[C@H](CCC(=O)O)NC(=O)[C@@H](NC(=O)[C@@H](NC(=O)[C@H](CC(=O)O)NC(=O)[C@H](CC(N)=O)NC(=O)[C@@H](NC(=O)[C@H](Cc1ccc(O)cc1)NC(=O)[C@@H](NC(=O)CNC(=O)[C@H](CCC(=O)O)NC(=O)CNC(=O)[C@@H](N)Cc1cnc[nH]1)[C@@H](C)O)[C@@H](C)O)C(C)C)[C@@H](C)O)[C@@H](C)CC)C(=O)N[C@@H](CCCCN)C(=O)NCC(=O)N[C@@H](CCCCN)C(=O)O (H-HGEGTYTNDVTEYLEEEAAK([γGlu-Ahx-Mycophenolyl])EFIEWLIKGK-OH)
2 | 7.3 nM | CC[C@H](C)[C@H](NC(=O)[C@H](CC(C)C)NC(=O)[C@H](Cc1c[nH]c2ccccc12)NC(=O)[C@H](CCC(=O)O)NC(=O)[C@@H](NC(=O)[C@H](Cc1ccccc1)NC(=O)[C@H](CCC(=O)O)NC(=O)[C@H](CCCCNC(=O)CC[C@H](NC(=O)CCCCCCCCCCCNC(=O)CC/C(C)=C/Cc1c(O)c2c(c(C)c1OC)COC2=O)C(=O)O)NC(=O)[C@H](C)NC(=O)[C@H](C)NC(=O)[C@H](CCC(=O)O)NC(=O)[C@H](CCC(=O)O)NC(=O)[C@H](CCC(=O)O)NC(=O)[C@H](CC(C)C)NC(=O)[C@H](Cc1ccc(O)cc1)NC(=O)[C@H](CCC(=O)O)NC(=O)[C@@H](NC(=O)[C@@H](NC(=O)[C@H](CC(=O)O)NC(=O)[C@H](CC(N)=O)NC(=O)[C@@H](NC(=O)[C@H](Cc1ccc(O)cc1)NC(=O)[C@@H](NC(=O)CNC(=O)[C@H](CCC(=O)O)NC(=O)CNC(=O)[C@@H](N)Cc1cnc[nH]1)[C@@H](C)O)[C@@H](C)O)C(C)C)[C@@H](C)O)[C@@H](C)CC)C(=O)N[C@@H](CCCCN)C(=O)NCC(=O)N[C@@H](CCCCN)C(=O)O (H-HGEGTYTNDVTEYLEEEAAK([γGlu-12Ado-Mycophenolyl])EFIEWLIKGK-OH)
3 | 23.5 nM | CC[C@H](C)[C@H](NC(=O)[C@H](CC(C)C)NC(=O)[C@H](Cc1c[nH]c2ccccc12)NC(=O)[C@H](CCC(=O)O)NC(=O)[C@@H](NC(=O)[C@H](Cc1ccccc1)NC(=O)[C@H](CCC(=O)O)NC(=O)[C@H](CCCCN)NC(=O)[C@H](C)NC(=O)[C@H](C)NC(=O)[C@H](CCC(=O)O)NC(=O)[C@H](CCC(=O)O)NC(=O)[C@H](CCC(=O)O)NC(=O)[C@H](CC(C)C)NC(=O)[C@H](Cc1ccc(O)cc1)NC(=O)[C@H](CCC(=O)O)NC(=O)[C@@H](NC(=O)[C@@H](NC(=O)[C@H](CC(=O)O)NC(=O)[C@H](CC(N)=O)NC(=O)[C@@H](NC(=O)[C@H](Cc1ccc(O)cc1)NC(=O)[C@@H](NC(=O)CNC(=O)[C@H](CCC(=O)O)NC(=O)CNC(=O)[C@@H](N)Cc1cnc[nH]1)[C@@H](C)O)[C@@H](C)O)C(C)C)[C@@H](C)O)[C@@H](C)CC)C(=O)N[C@@H](CCCCN)C(=O)NCC(=O)N[C@@H](CCCCNC(=O)CC[C@H](NC(=O)CCCCCCCCCCCNC(=O)CC/C(C)=C/Cc1c(O)c2c(c(C)c1OC)COC2=O)C(=O)O)C(=O)O (H-HGEGTYTNDVTEYLEEEAAKEFIEWLIKGK([γGlu-12Ado-Mycophenolyl])-OH)
